According to ChEMBL document CHEMBL1145855, “Computer-aided selection of potential antihypertensive compounds with dual mechanism of action” (J Med Chem, 2003):

These molecules were tested against Angiotensin-converting enzyme (Homo sapiens, UniProt P12821) (assay: Inhibitory activity against Angiotensin I converting enzyme (ACE) from human blood serum).
Chain of Angiotensin-converting enzyme (Homo sapiens, UniProt P12821) (P12821 whole entry): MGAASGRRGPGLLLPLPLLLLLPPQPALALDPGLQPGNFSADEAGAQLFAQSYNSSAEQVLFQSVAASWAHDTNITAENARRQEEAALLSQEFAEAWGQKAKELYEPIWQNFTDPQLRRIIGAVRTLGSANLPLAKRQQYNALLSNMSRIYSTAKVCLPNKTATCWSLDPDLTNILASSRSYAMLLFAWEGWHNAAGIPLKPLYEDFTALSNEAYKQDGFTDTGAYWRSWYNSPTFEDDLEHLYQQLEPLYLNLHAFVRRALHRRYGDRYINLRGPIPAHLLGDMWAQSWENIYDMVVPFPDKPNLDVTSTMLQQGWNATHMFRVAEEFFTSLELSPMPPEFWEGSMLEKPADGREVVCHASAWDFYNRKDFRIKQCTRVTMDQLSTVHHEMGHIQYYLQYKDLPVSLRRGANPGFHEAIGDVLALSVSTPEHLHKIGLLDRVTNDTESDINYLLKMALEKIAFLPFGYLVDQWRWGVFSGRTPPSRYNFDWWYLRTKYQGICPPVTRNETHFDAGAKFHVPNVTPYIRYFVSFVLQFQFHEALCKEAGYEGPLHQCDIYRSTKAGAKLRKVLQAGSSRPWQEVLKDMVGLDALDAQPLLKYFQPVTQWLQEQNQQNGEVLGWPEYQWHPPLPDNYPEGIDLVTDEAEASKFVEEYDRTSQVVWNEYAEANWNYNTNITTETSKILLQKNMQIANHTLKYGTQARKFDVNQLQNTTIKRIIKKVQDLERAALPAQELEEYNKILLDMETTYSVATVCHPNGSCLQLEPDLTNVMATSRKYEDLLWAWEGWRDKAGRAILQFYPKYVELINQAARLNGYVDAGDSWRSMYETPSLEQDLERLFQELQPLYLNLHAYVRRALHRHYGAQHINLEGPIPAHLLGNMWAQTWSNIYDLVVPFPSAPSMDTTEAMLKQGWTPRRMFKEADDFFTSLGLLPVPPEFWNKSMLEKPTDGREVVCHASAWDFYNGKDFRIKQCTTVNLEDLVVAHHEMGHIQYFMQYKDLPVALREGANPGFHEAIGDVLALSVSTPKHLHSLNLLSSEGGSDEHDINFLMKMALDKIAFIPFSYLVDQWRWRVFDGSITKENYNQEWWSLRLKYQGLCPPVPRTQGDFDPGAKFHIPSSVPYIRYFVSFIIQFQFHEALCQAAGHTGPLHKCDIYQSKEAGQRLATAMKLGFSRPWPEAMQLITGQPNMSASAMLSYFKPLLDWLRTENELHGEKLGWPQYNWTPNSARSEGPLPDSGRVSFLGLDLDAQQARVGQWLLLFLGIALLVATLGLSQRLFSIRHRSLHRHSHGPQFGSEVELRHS

SMILES | IC50
CC(=O)SCC(C)C(=O)NCc1ccccc1 (configuration not stated) | 200 µM
CC(=O)SCC(C)C(=O)Nc1ccccc1 (configuration not stated) | 2 µM
CC1CCCC(C(=O)O)N1C(=O)CCS (configuration not stated) | 0.02 µM
O=C(O)CCCNCP(=O)(O)CCc1ccccc1 | 100 µM

What follows are molecules tested against T1, Angiotensin-converting enzyme (Rattus norvegicus, UniProt P47820) (assay: Inhibitory activity against Angiotensin I converting enzyme (ACE) from rat cortex brain membrane).
T1 sequence (P47820 whole entry): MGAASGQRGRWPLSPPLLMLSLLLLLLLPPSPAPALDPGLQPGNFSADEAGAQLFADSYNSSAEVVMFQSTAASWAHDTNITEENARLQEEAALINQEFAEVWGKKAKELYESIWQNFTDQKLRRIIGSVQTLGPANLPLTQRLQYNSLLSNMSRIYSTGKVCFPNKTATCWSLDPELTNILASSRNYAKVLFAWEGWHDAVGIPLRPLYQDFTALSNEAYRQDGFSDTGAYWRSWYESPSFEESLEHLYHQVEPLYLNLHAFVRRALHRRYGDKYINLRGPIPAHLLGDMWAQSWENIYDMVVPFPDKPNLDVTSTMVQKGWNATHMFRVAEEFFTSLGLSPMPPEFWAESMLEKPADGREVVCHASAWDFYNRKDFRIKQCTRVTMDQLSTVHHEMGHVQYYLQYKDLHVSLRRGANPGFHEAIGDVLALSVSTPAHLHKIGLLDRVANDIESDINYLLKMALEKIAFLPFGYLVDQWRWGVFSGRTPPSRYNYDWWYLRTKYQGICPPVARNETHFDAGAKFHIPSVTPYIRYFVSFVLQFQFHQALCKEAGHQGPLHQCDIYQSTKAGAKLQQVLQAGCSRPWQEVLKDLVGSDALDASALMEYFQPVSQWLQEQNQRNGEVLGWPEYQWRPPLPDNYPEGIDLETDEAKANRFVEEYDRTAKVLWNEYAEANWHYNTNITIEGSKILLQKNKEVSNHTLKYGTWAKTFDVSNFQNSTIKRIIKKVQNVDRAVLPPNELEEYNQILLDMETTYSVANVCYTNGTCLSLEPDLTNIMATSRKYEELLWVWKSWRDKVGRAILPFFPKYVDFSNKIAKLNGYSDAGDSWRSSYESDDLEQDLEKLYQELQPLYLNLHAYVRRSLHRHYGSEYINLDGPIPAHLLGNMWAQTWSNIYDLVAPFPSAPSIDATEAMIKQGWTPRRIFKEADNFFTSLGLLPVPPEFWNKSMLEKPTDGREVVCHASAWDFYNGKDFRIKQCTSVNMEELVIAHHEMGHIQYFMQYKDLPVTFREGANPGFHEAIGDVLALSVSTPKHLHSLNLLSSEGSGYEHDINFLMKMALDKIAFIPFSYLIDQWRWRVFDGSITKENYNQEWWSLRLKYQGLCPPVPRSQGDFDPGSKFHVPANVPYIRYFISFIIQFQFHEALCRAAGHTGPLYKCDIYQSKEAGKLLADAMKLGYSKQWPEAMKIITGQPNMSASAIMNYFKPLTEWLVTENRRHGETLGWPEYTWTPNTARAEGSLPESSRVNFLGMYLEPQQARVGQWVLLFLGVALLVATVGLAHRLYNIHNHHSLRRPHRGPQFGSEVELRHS
Summary of the method: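 Enzyme source was human serum (diluted 1:5) or rat cortex brain membrane suspension, in 70 mM potassium phosphate pH 8.3 with 300 mM NaCl. Compound (10^-3 to 10^-8 M) preincubated 20 min at 37 °C, then 25 µM Hip-His-Leu added for 120 min; stopped with NaOH.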

SMILES | IC50
CC(=O)SCC(C)C(=O)NCc1ccccc1 (configuration not stated) | 100 µM
CC(=O)SCC(C)C(=O)Nc1ccccc1 (configuration not stated) | 1 µM
CC1CCCC(C(=O)O)N1C(=O)CCS (configuration not stated) | 0.1 µM
O=C(O)CCCNCP(=O)(O)CCc1ccccc1 | 100 µM

What follows are molecules tested against T2, Neprilysin (Rattus norvegicus, UniProt P07861) (assay: Inhibitory activity against neutral endopeptidase (NEP) from rat cortex brain membrane).
T2 sequence (P07861 whole entry): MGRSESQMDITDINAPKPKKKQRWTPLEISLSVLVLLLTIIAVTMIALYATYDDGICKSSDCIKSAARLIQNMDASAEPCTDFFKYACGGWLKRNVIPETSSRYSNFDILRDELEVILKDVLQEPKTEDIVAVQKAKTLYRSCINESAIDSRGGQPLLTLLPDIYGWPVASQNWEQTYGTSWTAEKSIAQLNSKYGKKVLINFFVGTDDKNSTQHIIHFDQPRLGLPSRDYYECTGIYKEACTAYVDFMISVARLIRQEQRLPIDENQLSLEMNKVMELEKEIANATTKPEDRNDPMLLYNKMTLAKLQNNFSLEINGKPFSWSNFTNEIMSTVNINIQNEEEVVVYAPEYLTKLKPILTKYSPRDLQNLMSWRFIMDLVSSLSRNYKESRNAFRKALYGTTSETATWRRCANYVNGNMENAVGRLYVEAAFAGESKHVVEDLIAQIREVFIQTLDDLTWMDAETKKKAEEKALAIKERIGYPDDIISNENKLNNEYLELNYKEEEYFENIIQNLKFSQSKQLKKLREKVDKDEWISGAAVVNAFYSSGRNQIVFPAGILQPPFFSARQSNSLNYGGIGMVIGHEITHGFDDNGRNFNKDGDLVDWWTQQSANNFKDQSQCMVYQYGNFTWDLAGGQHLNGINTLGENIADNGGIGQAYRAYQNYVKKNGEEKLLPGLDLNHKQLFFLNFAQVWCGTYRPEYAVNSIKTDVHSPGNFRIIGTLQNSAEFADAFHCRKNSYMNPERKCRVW
Summary of the method: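 Rat cortex brain membrane suspension in 50 mM Tris-HCl pH 7.5, with six to eight inhibitor concentrations (10^-2 to 10^-6 M). Preincubated 20 min at 37 °C, then Suc-Ala-Ala-Phe-MCA (20 µM final) added for 120-180 min at 37 °C; stopped with pH 4.0 acetate. Released 4-methylcoumarinyl-7-amine read at Ex 383/Em 455 nm; % inhibition versus control; IC50.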

SMILES | IC50
CC(C)C[C@H](NP(=O)(O)O[C@@H]1O[C@@H](C)[C@H](O)[C@@H](O)[C@H]1O)C(=O)N[C@@H](Cc1c[nH]c2ccccc12)C(=O)O [PHOSPHORAMIDON] | 0.2 µM
CC(=O)SCC(C)C(=O)NCc1ccccc1 (configuration not stated) | 200 µM
CC(=O)SCC(C)C(=O)Nc1ccccc1 (configuration not stated) | 200 µM
CC1CCCC(C(=O)O)N1C(=O)CCS (configuration not stated) | 2000 µM
O=C(O)CCCNCP(=O)(O)CCc1ccccc1 | 2000 µM

These molecules were tested against Neprilysin (Homo sapiens, UniProt P08473) (assay: Inhibitory activity against neutral endopeptidase (NEP) from human blood serum).
Chain of Neprilysin (Homo sapiens, UniProt P08473) (P08473 whole entry): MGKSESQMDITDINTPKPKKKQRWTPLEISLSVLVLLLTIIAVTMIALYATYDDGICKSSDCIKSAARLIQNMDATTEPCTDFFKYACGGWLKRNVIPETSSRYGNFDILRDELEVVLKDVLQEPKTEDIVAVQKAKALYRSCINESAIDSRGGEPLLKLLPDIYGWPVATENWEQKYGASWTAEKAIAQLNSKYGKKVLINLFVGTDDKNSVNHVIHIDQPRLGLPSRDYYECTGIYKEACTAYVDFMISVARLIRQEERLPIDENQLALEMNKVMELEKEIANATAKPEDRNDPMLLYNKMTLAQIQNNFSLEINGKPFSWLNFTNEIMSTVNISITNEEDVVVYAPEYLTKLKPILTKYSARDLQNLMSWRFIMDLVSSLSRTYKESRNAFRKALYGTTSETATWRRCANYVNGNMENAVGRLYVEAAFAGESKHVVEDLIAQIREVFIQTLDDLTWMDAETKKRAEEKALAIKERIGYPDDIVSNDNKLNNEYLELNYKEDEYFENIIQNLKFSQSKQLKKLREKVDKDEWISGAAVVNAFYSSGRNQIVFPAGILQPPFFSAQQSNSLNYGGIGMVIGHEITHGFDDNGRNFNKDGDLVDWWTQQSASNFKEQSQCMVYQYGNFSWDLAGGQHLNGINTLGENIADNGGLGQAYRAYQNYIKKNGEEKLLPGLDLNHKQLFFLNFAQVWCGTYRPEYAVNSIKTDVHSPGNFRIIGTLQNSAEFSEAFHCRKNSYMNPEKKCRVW
Summary of the method: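 Human serum (diluted 1:5) as enzyme source, with the test compound at six to eight concentrations from 10^-2 to 10^-6 M, in 50 mM Tris-HCl pH 7.5. Preincubated 20 min at 37 °C. Suc-Ala-Ala-Phe-MCA added (20 µM final) and incubated 120-180 min at 37 °C. Stopped with 20 mM sodium acetate pH 4.0. Released 4-methylcoumarinyl-7-amine read at Ex 383/Em 455 nm. Percent inhibition taken against the no-inhibitor control; IC50 derived.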

SMILES | IC50
CC(C)C[C@H](NP(=O)(O)O[C@@H]1O[C@@H](C)[C@H](O)[C@@H](O)[C@H]1O)C(=O)N[C@@H](Cc1c[nH]c2ccccc12)C(=O)O [PHOSPHORAMIDON] | 0.1 µM
CC(=O)SCC(C)C(=O)NCc1ccccc1 (configuration not stated) | 20 µM
CC(=O)SCC(C)C(=O)Nc1ccccc1 (configuration not stated) | 20 µM

The molecules below were run against Angiotensin-converting enzyme (Bos taurus) (UniProt P12820) (assay: Inhibitory activity of compound at 1*10e-4 M against Angiotensin I converting enzyme (ACE) from bovine kidney).
Chain of Angiotensin-converting enzyme (Bos taurus) (P12820 whole entry, looked up): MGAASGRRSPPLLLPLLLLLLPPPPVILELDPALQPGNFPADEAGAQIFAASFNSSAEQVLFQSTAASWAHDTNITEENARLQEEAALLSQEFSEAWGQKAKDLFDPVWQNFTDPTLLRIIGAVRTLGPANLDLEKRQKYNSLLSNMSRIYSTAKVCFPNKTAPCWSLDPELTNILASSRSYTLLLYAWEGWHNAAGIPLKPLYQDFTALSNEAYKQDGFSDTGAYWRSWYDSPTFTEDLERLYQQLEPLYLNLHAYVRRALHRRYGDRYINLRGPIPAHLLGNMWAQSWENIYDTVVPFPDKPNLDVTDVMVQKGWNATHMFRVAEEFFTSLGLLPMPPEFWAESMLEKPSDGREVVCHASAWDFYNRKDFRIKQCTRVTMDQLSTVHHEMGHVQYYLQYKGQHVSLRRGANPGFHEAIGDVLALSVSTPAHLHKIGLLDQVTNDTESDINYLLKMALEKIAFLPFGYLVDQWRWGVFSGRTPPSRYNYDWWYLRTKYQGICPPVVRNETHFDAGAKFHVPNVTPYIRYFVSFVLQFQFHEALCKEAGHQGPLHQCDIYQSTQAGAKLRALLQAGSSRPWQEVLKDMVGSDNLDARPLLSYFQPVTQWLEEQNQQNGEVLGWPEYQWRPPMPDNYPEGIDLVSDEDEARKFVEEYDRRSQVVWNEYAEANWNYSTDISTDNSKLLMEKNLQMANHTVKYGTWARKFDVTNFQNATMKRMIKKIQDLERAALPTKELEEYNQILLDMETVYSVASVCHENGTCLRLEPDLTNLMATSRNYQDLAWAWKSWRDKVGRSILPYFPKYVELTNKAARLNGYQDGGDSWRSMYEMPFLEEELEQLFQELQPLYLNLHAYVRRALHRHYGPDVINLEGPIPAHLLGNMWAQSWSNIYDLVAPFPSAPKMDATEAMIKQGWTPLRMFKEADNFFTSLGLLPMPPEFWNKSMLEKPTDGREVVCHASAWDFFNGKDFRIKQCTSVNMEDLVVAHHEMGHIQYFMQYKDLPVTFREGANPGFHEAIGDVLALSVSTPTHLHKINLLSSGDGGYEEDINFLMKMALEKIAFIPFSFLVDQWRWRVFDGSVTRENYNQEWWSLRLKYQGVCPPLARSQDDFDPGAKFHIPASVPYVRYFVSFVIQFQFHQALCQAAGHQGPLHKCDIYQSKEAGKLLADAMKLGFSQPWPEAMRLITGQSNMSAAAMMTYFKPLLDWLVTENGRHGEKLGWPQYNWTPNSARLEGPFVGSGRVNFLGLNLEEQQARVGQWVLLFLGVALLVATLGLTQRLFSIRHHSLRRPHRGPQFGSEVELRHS

SMILES | inhibition
O=C(O)CCCNCP(=O)(O)CCc1ccccc1 | 18%
